From PubChem BioAssay
IDH1 R132H inh: inhibitors of human IDH1 R132H | O75874 | IDH1 R132H reductase, diaphorase/resazurin fluorescence, 60 min | inhibition, % at 10 µM | hit rate 0.18% among 70,000; in the data active = inhibition above about 34%
Target sequence (O75874 whole entry R132H): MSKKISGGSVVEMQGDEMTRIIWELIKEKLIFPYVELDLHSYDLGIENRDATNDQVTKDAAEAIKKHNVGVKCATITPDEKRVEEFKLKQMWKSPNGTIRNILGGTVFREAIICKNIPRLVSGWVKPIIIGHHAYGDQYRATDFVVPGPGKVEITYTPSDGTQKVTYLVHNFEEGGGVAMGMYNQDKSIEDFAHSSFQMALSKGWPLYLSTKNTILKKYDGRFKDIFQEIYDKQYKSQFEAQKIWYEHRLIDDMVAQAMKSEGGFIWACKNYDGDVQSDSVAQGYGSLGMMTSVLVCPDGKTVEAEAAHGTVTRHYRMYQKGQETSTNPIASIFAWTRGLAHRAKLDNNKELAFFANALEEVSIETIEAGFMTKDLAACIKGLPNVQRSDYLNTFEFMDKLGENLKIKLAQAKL
Pf Dd2 growth: P. falciparum Dd2 growth inhibition | AID 1159554 | activity change, % at 10 µM | SYBR Green, 72 h; stronger effect = lower value | hit rate 2.3% among 94,000; in the data active = activity change below about -80%
Tcruzi prolif: inhibitors of T. cruzi proliferation | hit rate 5.9% among 77,000 | T. cruzi beta-gal in NIH3T3, GalScreen luminescence, 90 h | inhibition, % at 8.34 µM | AID 624255;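 active = mean inhibition above about 93%, with at least 55% of replicates each passing it, limit read from the data, passing the limit was not always enough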
GASC1 inh: inhibitors of human demethylase GASC-1 KDM4C | Q9H3R0 | GST-KDM4C 2-372, H3K9me3 peptide, LANCE TR-FRET | inhibition, % at 12.5 µM | hit rate 0.15% among 96,000;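 active = mean replicate inhibition above about 25%, with at least 55% of replicates also reaching it, limit read from the data, passing the limit was not always enough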
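Compound: one test concentration per compound; Material: GST-GASC-1 enzyme fragment 2-372; Amount: GASC-1 enzyme at 10 nM final in reaction; Also added: H3K9me3 peptide substrate, Fe(II), 2-oxoglutarate; Technique: LANCE TR-FRET; Times: 30 min demethylation and 1 h detection at room temperature.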
Each line names hits and unclear results; the compound was inactive in the other large screens. This is a sample that favours compounds with a hit; in the whole collection about 5.9% have one here.

C[C@@H]1CN([C@@H](C)CO)C(=O)c2cc(NC(=O)C3CCCCC3)ccc2O[C@@H](C)CCCCO[C@@H]1CN(C)S(=O)(=O)c1ccc(F)cc1	Pf Dd2 growth -81.8
C[C@H]1CN([C@@H](C)CO)C(=O)Cc2cc(NC(=O)Nc3ccc(C(F)(F)F)cc3)ccc2O[C@@H]1CN(C)C(=O)Nc1ccc2c(c1)OCO2	Pf Dd2 growth -92.5 (no result: Tcruzi prolif)
CSc1nc(C)cc(OCC(=O)N2CCCCC2)n1	none (no result: Pf Dd2 growth, Tcruzi prolif, GASC1 inh)
CCCN(C)C[C@H]1OCCCC[C@H](C)Oc2ccc(NC(=O)Nc3cccc4ccccc34)cc2C(=O)N([C@@H](C)CO)C[C@H]1C	Pf Dd2 growth -91 (no result: IDH1 R132H inh)
COc1ccc(Cl)cc1NC(=O)CSc1nnc(-c2ccc(Br)cc2)o1	none (no result: Pf Dd2 growth, Tcruzi prolif, GASC1 inh)
COc1ccc2c3c([nH]c2c1)[C@H](CO)N(Cc1ccccc1F)CC31CN(C(=O)C2CCCC2)C1	Pf Dd2 growth -87 (no result: IDH1 R132H inh, Tcruzi prolif)
C[C@H](CO)N1C[C@H](C)[C@@H](CN(C)Cc2ccccn2)Oc2ncc(C#CC3(O)CCCC3)cc2C1=O	GASC1 inh 41
COC(=O)[C@H]1[C@H](CO)[C@H]2Cn3c(ccc(-c4cccc(OC)c4)c3=O)[C@H]2N1CC1CC1	none (no result: IDH1 R132H inh)
O=C(Cn1c(S(=O)(=O)Cc2ccccc2)nc2ccccc21)N1CCOCC1	none (no result: Pf Dd2 growth, Tcruzi prolif, GASC1 inh)
Cc1ccccc1OCCn1c(C(O)c2ccccc2)nc2ccccc21 (stereo not given)	none (no result: Pf Dd2 growth, Tcruzi prolif, GASC1 inh)
O=C(NO)c1cccc(C(=O)N/N=C/c2ccccc2)c1	none (no result: Pf Dd2 growth, Tcruzi prolif, GASC1 inh)
COc1ccccc1C#Cc1cnc2c(c1)C(=O)N([C@@H](C)CO)C[C@H](C)[C@H](CN(C)C)O2	GASC1 inh 29
C[C@@H]1CCCCO[C@@H](CN(C)CC2CCCCC2)[C@@H](C)CN([C@@H](C)CO)C(=O)c2cc(NC(=O)Nc3cccc4ccccc34)ccc2O1	Pf Dd2 growth -82 (no result: IDH1 R132H inh)
Cc1ccc(S(=O)(=O)N(C)C[C@@H]2Oc3ccc(NC(=O)CCCCCC(=O)Nc4ccccc4N)cc3CC(=O)N([C@H](C)CO)C[C@@H]2C)cc1	Pf Dd2 growth -87
C[C@@H]1CCCCO[C@@H](CN(C)Cc2ccc(Cl)c(Cl)c2)[C@H](C)CN([C@H](C)CO)C(=O)c2cc(NC(=O)Nc3ccc(C(F)(F)F)cc3)ccc2O1	Pf Dd2 growth -86
Cc1cc(NC(=O)CSc2nnc(-c3ccccc3)n2-c2ccc(F)cc2)ccc1Br	none (no result: Pf Dd2 growth, Tcruzi prolif, GASC1 inh)
C[C@@H]1CN([C@@H](C)CO)C(=O)c2ccccc2-c2ccccc2CO[C@H]1CN(C)C(=O)Nc1cccc(F)c1	Pf Dd2 growth -83 (no result: IDH1 R132H inh)
COc1ccc(C#Cc2ccc3c(c2)[C@@H]2[C@@H](CCN2S(=O)(=O)c2ccccc2F)[C@@H](CO)N3C)cc1	GASC1 inh 48 (no result: IDH1 R132H inh)
C[C@@H]1CN([C@@H](C)CO)C(=O)c2c(c3ccccc3n2C)-c2ccccc2CO[C@@H]1CN(C)C(=O)Nc1ccnc(N2CCOCC2)c1	none (no result: IDH1 R132H inh, Tcruzi prolif)
OCC1OC(Oc2cc(O)cc(/C=C/c3ccccc3)c2)C(O)C(O)C1O (stereo not given)	none (no result: Pf Dd2 growth, Tcruzi prolif, GASC1 inh)
C[C@@H]1CN([C@H](C)CO)C(=O)c2c(c3ccccc3n2C)-c2ccccc2CO[C@@H]1CN(C)Cc1cccc2c1OCCCO2	Pf Dd2 growth -84 (no result: IDH1 R132H inh, Tcruzi prolif)
CC(C)NC(=O)Nc1cccc2c1O[C@H](CN(C)Cc1ccc(C(=O)Nc3ccccc3N)cc1)[C@H](C)CN([C@@H](C)CO)C2=O	Pf Dd2 growth -84 (no result: Tcruzi prolif)
O=C(COc1ccc(F)cc1)Nc1ncccn1	none (no result: Pf Dd2 growth, Tcruzi prolif, GASC1 inh)
Cc1nn(CC(=O)Nc2sc3c(c2C#N)CCCC3)c(C)c1[N+](=O)[O-]	none (no result: Pf Dd2 growth, Tcruzi prolif, GASC1 inh)
O=C(CSc1ccccn1)Nc1ccc(Cl)cc1	none (no result: Pf Dd2 growth, Tcruzi prolif, GASC1 inh)
C[C@@H]1CN([C@H](C)CO)C(=O)c2cc(NC(=O)C3CCCCC3)ccc2O[C@@H](C)CCCCO[C@@H]1CN(C)S(=O)(=O)c1ccc(F)cc1	Pf Dd2 growth -82.4
COc1ccc(CN(C)C[C@H]2OCCCC[C@@H](C)Oc3ccc(NS(=O)(=O)c4ccc(Cl)cc4)cc3C(=O)N([C@@H](C)CO)C[C@@H]2C)cc1	none (no result: IDH1 R132H inh)
C[C@@H]1CCCCO[C@H](CN(C)C(=O)Nc2ccc3c(c2)OCO3)[C@H](C)CN([C@H](C)CO)C(=O)c2cc(NC(=O)Nc3ccc(C(F)(F)F)cc3)ccc2O1	Pf Dd2 growth -88.6
C=CC[C@@]12C[C@@H](OC)C(=O)C(OC)=C1O[C@H](c1ccc3c(c1)OCO3)[C@H]2C	none (no result: Pf Dd2 growth, Tcruzi prolif, GASC1 inh)
C[C@H]1CN([C@@H](C)CO)C(=O)c2cccc(NC(=O)Nc3ccc4c(c3)OCO4)c2O[C@H]1CN(C)Cc1ccc(C(=O)Nc2ccccc2N)cc1	none (no result: IDH1 R132H inh)
CC(C)CC#Cc1ccc2c(c1)O[C@H](CN(C)C(=O)C1CCC1)[C@H](C)CN([C@H](C)CO)S2(=O)=O	none
C[C@@H]1CN([C@@H](C)CO)C(=O)c2cc(C#CCc3ccccc3)cnc2O[C@H]1CN(C)CC1CCOCC1	none
C[C@@H]1CN([C@H](C)CO)C(=O)c2cccc(NC(=O)Nc3cccc4ccccc34)c2O[C@@H]1CN(C)Cc1ccc(C(=O)Nc2ccccc2N)cc1	Pf Dd2 growth -92 (no result: Tcruzi prolif)
CCn1c(SCC(=O)Nc2ccc(C)cc2Br)nnc1-c1ccc(Cl)cc1	none (no result: Pf Dd2 growth, Tcruzi prolif, GASC1 inh)
C[C@H](CO)N1C[C@H](C)[C@H](CN(C)C(=O)Nc2ccc3c(c2)OCO3)OCc2ccccc2-c2c(n(C)c3ccccc23)C1=O	Pf Dd2 growth -85
CC(=O)c1ccc(NC(=O)CNS(=O)(=O)c2cccc(Cl)c2)cc1	none (no result: Pf Dd2 growth, Tcruzi prolif, GASC1 inh)
COc1ccc(NC(=O)Nc2ccc3c(c2)C(=O)N([C@H](C)CO)C[C@@H](C)[C@@H](CN(C)C(=O)Nc2ccc4c(c2)OCO4)OCCCC[C@@H](C)O3)cc1	Pf Dd2 growth -90.3 (no result: IDH1 R132H inh)
COc1ccc2c3c([nH]c2c1)[C@H](CO)N(Cc1ccccc1F)CC31CN(C(=O)C2CCC2)C1	Pf Dd2 growth -93 (no result: IDH1 R132H inh, Tcruzi prolif)
CCc1ccc2oc(-c3ccc(C)c(NC(=O)COc4ccccc4)c3)nc2c1	none (no result: Pf Dd2 growth, Tcruzi prolif, GASC1 inh)
C[C@@H]1CN([C@H](C)CO)S(=O)(=O)c2ccc(C#CC3CC3)cc2O[C@H]1CN(C)Cc1cccnc1	IDH1 R132H inh 60 (no result: Tcruzi prolif)
C[C@H]1CN([C@@H](C)CO)C(=O)c2cccc(NC(=O)Nc3ccc(F)cc3)c2O[C@@H]1CN(C)Cc1ccc(C(=O)Nc2ccccc2N)cc1	Pf Dd2 growth -83 (no result: Tcruzi prolif)
C[C@H](CO)N1C[C@H](C)[C@@H](CN(C)C(=O)Nc2ccc3c(c2)OCO3)Oc2ccc(NC(=O)Nc3ccc(C(F)(F)F)cc3)cc2CC1=O	Pf Dd2 growth -93.0 (no result: IDH1 R132H inh, Tcruzi prolif)
O=C(O)CSc1nc2ccccc2n1CC(=O)O	none (no result: Pf Dd2 growth, Tcruzi prolif, GASC1 inh)
C[C@@H]1CN([C@H](C)CO)C(=O)c2cc(NC(=O)CCC(F)(F)F)ccc2O[C@@H](C)CCCCO[C@@H]1CN(C)S(=O)(=O)c1cccs1	Pf Dd2 growth -85
O=C(CN1CCOCC1)Nc1sc2c(c1C(=O)Nc1ccc(Br)cc1)CCCC2	none (no result: Pf Dd2 growth, Tcruzi prolif, GASC1 inh)
